Screens deposited in PubChem BioAssay by Broad Institute.
F508del corr = CFTR F508del correction in bronchial cells; CFBE cells, YFP halide quenching; stimulated with forskolin plus potentiator P3; % fluorescence drop versus neutral controls; activity (quench increase), % at 7.58 µM; 350,000 tested, 0.36% active; AID 720511;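 active = mean added fluorescence quench of at least 8% versus neutral control, with both replicates also reaching 8%; inconclusive = only one of the mean or replicate conditions met; inactive = mean below 8% and not both replicates reaching 8%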;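 note: cells transiently co-express mutant CFTR-F508del with the halide-sensitive YFP; corrector assay measuring rescue of mutant channel to the surface after 24 h compound exposure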
FN deposit inh = fibronectin deposition inhibition; inhibition, % at 12.6 µM; AH1F fibroblasts, Alexa488-fibronectin deposition fluorescence, overnight; 350,000 tested, 0.086% active;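 active = mean inhibition across replicates of 30% or more, regardless of how many single replicates reach that level; inconclusive = mean under 30% yet at least half of replicates reach 30%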;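 note: positive control wells lacked labelled fibronectin entirely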
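Material: AH1F fibroblast monolayer depositing Alexa488-labelled fibronectin into matrix / Amount: 10000 AH1F cells per well / Signal: fluorescence 485/525 nm / Medium: DMEM, 2% serum / Compound: single dose, pinned / Incubation: 1 h cell adhesion before compound, then overnight fibronectin incubation / Reagent: Alexa488-FN, 24 nM final / Read-out: inhibition of fibronectin deposition signal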
DENV2 CPE rescue = DENV2-induced cell death inhibition. DENV2-infected cells, cytopathic effect rescue, plate reader. CPE inhibition, % at 9.99 µM. 350,000 tested, 1.7% active; in the data active = CPE inhibition above about 20%, passing the limit was not always enough; inconclusive = no clear call, values can overlap the other calls; tested in BHK-21 cells;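 note: 0% = median of neutral control wells and 100% = median of positive control wells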
PGC1a acetyl inh = modulators of PGC1a acetylation; U2OS PGC1a acetylation, AlphaScreen anti-acetyl-lysine; with virally co-expressed GCN5 acetyltransferase; inhibition, % at 15.6 µM; 350,000 tested, 0.17% active; AID 651687;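 active = every replicate shows inhibition of at least 40%; inconclusive = mean inhibition at least 40% but some replicate below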;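 note: 0% = neutral control wells and 100% = positive control wells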
Xi reactivation = reactivates the inactive X chromosome in mouse fibroblasts. XiGFP mouse fibroblasts, % GFP-positive cells imaging, 3 d; cells co-treated with 5-aza-dC sensitizer; scaled so ellipticine positive control = 100%. activation, % at 7.58 µM. 360,000 tested, 0.055% active;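 active = mean normalized replicate activation at least 10% and every replicate at or above 10%; inconclusive = only one of the two criteria met; inactive = mean below 10% and not all replicates reach 10%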;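 note: 0% = median of on-plate neutral control wells and 100% = ellipticine 6 µM median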
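Material: XiGFP fibroblasts, SV40-immortalized; Buffer or medium: DMEM containing 5-aza-dC; Compound dosing: single point; Times: 3 days compound exposure.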
Cneo AK release = causes C. neoformans cell lysis; 360,000 tested, 0.2% active; adenylate kinase release luminescence, 4 h; normalised: neutral wells 0, clomiphene wells 100; lysis activity, % at 15 µM; AID 651654;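 active = mean lysis activity across replicates of at least 80%, whatever share of replicates individually reach that level; inactive = mean lysis activity below 80%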
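Material: C. neoformans cells; Schedule: 4 h static compound exposure, 37 °C, read 1 h post-reagent; Measured by: adenylate kinase release luminescence; Read-out: signal increase indicating cell lysis; Controls: Clomiphene as positive lysis control.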
The depositor's hits bear a star; ? = inconclusive; nt = not tested or not shown. This is a sample that favours compounds with a hit; in the whole collection about 1.9% have one here.

SMILES	F508del corr	FN deposit inh	DENV2 CPE rescue	PGC1a acetyl inh	Xi reactivation	Cneo AK release
CCC(=O)N(C)C[C@H]1Oc2ncc(-c3ccccc3OC)cc2C(=O)N([C@H](C)CO)C[C@@H]1C	0.4	-6.3	?	-7.4	0.0	-1.5
O=C(C[C@H]1CC[C@H]2[C@@H](COC[C@H](O)CN2CC2CCCC2)O1)NCC1CC1	2.3	-6.1	4.2	-1.7	0.1	nt
COc1ccc(C[C@@H]2OC3(C=CC(=O)C=C3)O[C@H]2Cc2ccc(OC)cc2)cc1	nt	nt	nt	90.0*	nt	nt
CC1(C)CC(=O)C2=C(C1)Nc1ccccc1NC2c1ccccc1F (configuration not stated)	-2.1	0.9	-1.9	11.4	0.3	0.0
COc1ccc(CN(C)C[C@H]2OCCCC[C@@H](C)Oc3ccc(NS(=O)(=O)c4cn(C)cn4)cc3C(=O)N([C@H](C)CO)C[C@@H]2C)cc1	-2.5	nt	52.5*	-9.5	-0.3	-6.6
CN(C)CCCN(C(=O)c1ccco1)c1nc(-c2ccc(Cl)cc2)cs1	8.1*	1.6	-1.5	-9.4	0.2	-2.1
CC1CN(C(=O)c2cc3c(=O)n4ccccc4nc3n2C)CC(C)O1 (configuration not stated)	2.1	36.4*	0.0	nt	0.2	0.3
CC(=O)N1[C@H](CO)[C@@H]2c3ccccc3N(S(=O)(=O)c3cccc(C)c3)C[C@@H]21	-0.7	nt	14.5	-3.3	-0.1	-1.0
C[C@H](CO)N1C[C@H](C)[C@@H](CN(C)S(=O)(=O)c2ccc(F)cc2)Oc2ccc(NS(=O)(=O)c3ccc(F)cc3)cc2CC1=O	0.0	nt	-9.1	-7.2	0.2	-4.9
CCC(=O)N1[C@H](CO)[C@H](c2ccccc2)[C@@H]1CN(CC)C(=O)c1cccc(F)c1	-0.3	1.4	6.9	-5.9	-0.1	99.2*
COCCOC(=O)N1C(=O)[C@@]2(c3cc(C#CC4=CCCCC4)ccc31)[C@H](c1ccc(O)cc1)N1[C@H](c3ccccc3)[C@H](c3ccccc3)OC(=O)[C@H]1[C@@H]2C(N)=O	1.3	nt	1.8	nt	nt	-4.0
Cc1noc(C)c1S(=O)(=O)N(C)C[C@H]1OCCCC[C@@H](C)Oc2ccc(NS(=O)(=O)c3ccc(Cl)cc3)cc2C(=O)N([C@@H](C)CO)C[C@H]1C	1.2	nt	-14.0	-29.5	-0.3	2.3
CO[C@@H](CN(C)S(=O)(=O)c1cn(C)cn1)[C@@H](C)CN(C(=O)Nc1ccc(C(F)(F)F)cc1)[C@@H](C)CO	-1.0	2.5	-1.8	10.7	0.1	54.5
CN1CCCCC(NC(=O)CCCl)C1=O (configuration not stated)	-2.8	-5.4	1.9	nt	0.3	nt
C[C@@H]1CCCCO[C@@H](CN(C)S(=O)(=O)c2ccc(Cl)cc2)[C@@H](C)CN([C@@H](C)CO)C(=O)c2cc(NC(=O)CCCN(C)C)ccc2O1	-0.1	nt	-15.6	4.1	-0.2	0.1
Cc1noc(C)c1NC(=O)Nc1cccc2c1O[C@H](CN(C)C(=O)Nc1ccc(F)cc1)[C@H](C)CN([C@H](C)CO)C2=O	0.9	nt	nt	-16.0	0.1	nt
COc1ccc2c3c(n(C)c2c1)[C@@H](CO)N(C(=O)c1ccccn1)CC31CCN(C)CC1	-2.5	nt	34.8*	-6.2	0.2	nt
C[C@@H]1CCCCO[C@H](CN(C)C(=O)Nc2ccc3c(c2)OCO3)[C@H](C)CN([C@@H](C)CO)C(=O)c2cc(NC(=O)Nc3ccccc3)ccc2O1	-0.3	3.1	23.0*	-27.0	0.1	3.9
COc1ccccc1C(=O)Nc1ccc(S(=O)(=O)Nc2cc(C)on2)cc1	nt	nt	nt	9.0	nt	1.3
CO[C@H]1CN(C)C(=O)c2cc(NS(=O)(=O)c3ccccc3)ccc2OC[C@H](C)N(Cc2nccs2)C[C@@H]1C	-1.4	-4.4	-0.9	-1.8	-0.2	-1.5
CCCCc1c(-c2ccccc2OC)ncn1CCc1ccccc1OC	0.7	11.9	-5.7	nt	0.3	nt
Cc1cc(C)n2c(NC3CCCC3)c(-c3cc4ccccc4o3)nc2n1	0.4	3.5	-9.3	nt	-0.1	nt
Cc1cccc(S(=O)(=O)N2C[C@H]3[C@@H](c4ccccc42)[C@@H](CO)N3Cc2cccnc2)c1	0.7	nt	27.3*	2.1	0.3	-1.7
COc1cccc(C2(c3cccc(OC)c3)CC2C(=O)Nc2ccc(F)cc2)c1 (configuration not stated)	-1.8	0.3	32.0*	-8.0	0.2	-1.3
O=C(Nc1ccc2c(c1)OCO2)N1[C@@H]2CNC[C@H]1C2c1ccc(-c2ccncc2)cc1 (some centres not stated)	1.5	3.8	-2.9	4.2	0.1	nt
Cc1ccc(S(=O)(=O)Nc2ccc3c(c2)CC(=O)N([C@@H](C)CO)C[C@@H](C)[C@H](CN(C)C(=O)Nc2ccc4c(c2)OCO4)O3)cc1	1.9	-11.6	7.5	-4.9	-0.6	-3.7
C[C@H]1CN([C@@H](C)CO)C(=O)c2cccc(N(C)C)c2O[C@H]1CN(C)C	0.4	7.5	-3.6	10.1	-0.7	2.4
